Experimental data reported in ChEMBL document CHEMBL1132072, “Synthesis, in vitro cytotoxicity and in vivo anti-inflammatory activity of long chain 3-amino-1,2-diols” (Bioorg Med Chem Lett, 1999).

Legend:
UMSCC22B = experiment: In vitro inhibitory activity against human and neck squamous cell carcinoma UMSCC-22B cell line; format: functional, cell-based
Procedure, shortened: (§1)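 Monolayer cultures in RPMI 1640 with 5% heat-inactivated FCS and 2 mM L-glutamine, 37 °C, 5% CO2. Seeded at 5,000–20,000 cells/well according to doubling time, in gentamicin-containing medium. Compounds dissolved in DMSO and tested at five 10-fold dilutions from a top final concentration of 10⁻⁴ M for 72 h. Cells were TCA-fixed and stained with SRB, with OD read at 492 nm (NCI protocol). IC50 is the concentration giving 50% growth inhibition.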

H322 = experiment: In vitro inhibitory activity against H322 human NSCLC cell line; format: functional, cell-based; conditions: NCI-H322; procedure, shortened: as §1
Colon 26 = experiment: In vitro inhibitory activity against murine colon carcinoma C26-10 cell line; format: functional, cell-based; conditions: Mus musculus; procedure, shortened: as §1
WiDr = experiment: In vitro inhibitory activity against human colon carcinoma WiDr cell line;; format: functional, cell-based; procedure, shortened: as §1
Rattus norvegicus [1] = experiment: In vivo anti-inflammatory activity against carrageenan-induced paw edema assay in rats at dose 0.15 mM/kg; format: functional
Procedure, shortened: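 Fisher 344 rats of either sex, excluding pregnant females, six animals per group with two groups per compound. Edema induced by intradermal injection of 0.1 mL of 2% carrageenin (type K100) in saline into the right paw. Compound given ip as a single 0.15 mmol/kg dose at the same time. Paw edema measured 3.5 h later. Indomethacin served as the reference drug.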

[2] = test system: Lewis lung carcinoma cell line; experiment: In vitro inhibitory activity against LL murine NSCLC cell line;; format: functional, cell-based; conditions: Mus musculus; procedure, shortened: as §1
A2780 = experiment: In vitro inhibitory activity against human ovarian cancer A2780 cell line; format: functional, cell-based; procedure, shortened: as §1
Rattus norvegicus [3] = experiment: In vivo anti-inflammatory activity against carrageenan-induced paw edema assay in rats at dose 0.11 mM/kg; format: functional

Compound | IC50 (UMSCC22B) | IC50 (H322) | IC50 (Colon 26) | IC50 (WiDr) | Inhibition (Rattus norvegicus [1]) | IC50 [2] | IC50 (A2780) | Inhibition (Rattus norvegicus [3])
CCCCCCCCCCCCCC[C@H](NC(=O)OC(C)(C)C)[C@H](O)CO | 23.8 µM | 18 µM | 29.3 µM | 20.8 µM | 45.2% | 24.2 µM | 30.4 µM | 
COc1ccc2c(c1)c(CC(=O)O)c(C)n2C(=O)c1ccc(Cl)cc1 [INDOMETHACIN] |  |  |  |  |  |  |  | 53.3%
CCCCCCCCCCCCCCC(N)CN (stereo not drawn) | 1.89 µM | 2.94 µM | 3.3 µM | 24.2 µM | 93.5% | 2.93 µM | 2.79 µM | 
CCCCCCCCCCCCCC[C@@H](N)[C@@H](O)CO | 2.49 µM | 1.52 µM | 3.58 µM | 2.99 µM | 85.3% | 1.87 µM | 2.63 µM | 
CCCCCCCCCCCCCCCCCC[C@H](N)[C@H](O)CO | 2.34 µM | 1.71 µM | 3.97 µM | 3.47 µM | 79.6% | 3.47 µM | 2.71 µM | 
CCCCCCCCCCCCCCCCCC[C@@H](N)[C@@H](O)CO | 3.5 µM | 24.4 µM | 21.5 µM | 13.3 µM | 80.04% | 10.6 µM | 32.8 µM | 
CCCCCCCCCCCCCC[C@H](N)[C@H](O)CO | 1.89 µM | 1.45 µM | 3.68 µM | 2.76 µM | 81.1% | 2.86 µM | 2.66 µM | 
